Bioassay records as filed in PubChem BioAssay.
Compounds with a hit are over-represented: about 2.8% of the library has one in this group of screens.
HTR2A ag – agonists of mouse serotonin 5-HT2A receptor (HTR2A) | P35363 | CHO-K1 mHTR2A beta-arrestin complementation, luminescence; percent of 30 µM serotonin response | activation, % at 7.6 µM | 0.66% of 360,000 active;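 active means activation above a run cutoff, the mean activation of all tested compounds plus 3 SD, cut at about 14% in these data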
MC4R ag barr – human MC4R agonism via beta-arrestin; U2OS MC4R beta-arrestin complementation, luminescence; percent of melanotan II response, DMSO zero; P32245; 0.98% of 360,000 active; activation, % at 8.9 µM;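 active means activation above a per-plate cutoff, the mean activation of sample wells on that plate plus 3 SD, cut at about 8% in these data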
MC4R antagonist – human MC4R antagonism in cAMP assay; inhibition, % at 6.5 µM; P32245; AID 540295; MC4R-expressing cells, MTII-stimulated cAMP, LANCE TR-FRET; 0.48% of 360,000 active;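 active means inhibition above its plate's cutoff, the mean of tested wells on that plate plus 3 SD, cut at about 29% in these data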
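Material – human MC4R-expressing U2OS cells · Repeats – no replicates · Detection – TR-FRET with Eu-cAMP and labeled anti-cAMP, 671 nm · Times – compound 30 min, challenge 1 h, detection 1 h · Compound – single nominal compound dose of 6.5 µM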
EBI2 block – EBI2 (human) antagonism | P32249 | EBI2 beta-arrestin recruitment, luminescence, 7a,25-OHC stimulated | inhibition, % at 5 µM | 0.81% of 360,000 active | AID 651636; in the data active means inhibition above about 38%;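 further: enzyme fragment complementation signal reports receptor beta-arrestin coupling in cells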
Target sequence (P32249 whole entry, looked up, the tested form may be a part): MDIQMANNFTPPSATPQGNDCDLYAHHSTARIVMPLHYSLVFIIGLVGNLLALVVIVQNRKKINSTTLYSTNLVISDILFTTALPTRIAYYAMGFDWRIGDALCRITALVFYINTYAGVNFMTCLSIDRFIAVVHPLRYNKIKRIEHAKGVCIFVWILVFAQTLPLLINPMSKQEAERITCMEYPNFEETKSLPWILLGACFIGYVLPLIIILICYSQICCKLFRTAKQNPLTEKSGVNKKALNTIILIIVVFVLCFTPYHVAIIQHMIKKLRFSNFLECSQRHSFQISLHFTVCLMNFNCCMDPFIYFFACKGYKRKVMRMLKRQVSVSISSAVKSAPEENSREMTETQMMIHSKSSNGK
OPRM1 ag – OPRM1 agonism in mouse HTR2A counterscreen; shares compounds with HTR2A ag; AID 624380; U2OS OPRM1 beta-arrestin PathHunter, luminescence; DMSO 0%, DAMGO 9.3 µM 100%; 5.3% of 2,300 active; activation, % at 9.3 µM;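 active means mean activation above the mean of DMSO-only wells plus 3 SD, cut at about 0.5% in these data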
m5-HT2A ag conf – confirmation of mouse HTR2A serotonin receptor agonists. CHO-K1 PathHunter beta-arrestin recruitment, luminescence; DMSO 0%, 30 µM serotonin 100%. shares compounds with HTR2A ag. 19% of 2,300 active. activation, % at 7.6 µM;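 active means mean activation across triplicates above the hit threshold derived in the original primary screen, cut at about 15% in these data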
Numbers stand for hits; n = inactive; x = no result given.

SMILES	HTR2A ag	MC4R ag barr	MC4R antagonist	EBI2 block	OPRM1 ag	m5-HT2A ag conf
O=C(/C=C/c1ccc(F)cc1)NCc1cccs1	n	n	n	n	x	x
CSc1ncnc2c1ncn2CCCN1CCN(c2ccccn2)CC1	n	n	n	n	x	x
O=C(CN1CCN(C(=O)c2ccccc2)CC1)NC(=O)NCCC1=CCCCC1	19.6	n	n	n	n	n
O=C(Nc1nnc(-c2ccc(Cl)s2)o1)C1CCCCC1	n	n	n	n	x	x
O=C(c1cc2cc3ccc(Cl)cc3nc2o1)N1CCCCCC1	n	n	n	n	x	x
CCn1cc(C(=O)NCCCN2CCCC(C)C2)c(=O)c2cc(S(=O)(=O)N3CCOCC3)ccc21 (configuration not stated)	21.1	n	n	n	n	n
CC(=O)N1CCN(C(=S)NC(=O)c2ccc(S(=O)(=O)N3CCOCC3)cc2)CC1	15.6	n	n	n	n	n
COC(=O)c1ccc(C(=O)OC)c(NC(=O)CN2CCN(c3ccc(OC)cc3)CC2)c1	n	n	n	n	x	x
COc1cccc(N2CCN(c3ncnc4c3cnn4-c3ccc(C)cc3C)CC2)c1	15.0	n	n	n	3.0	n
CC(NC(=O)Nc1ccccc1C(F)(F)F)C1CCCO1 (configuration not stated)	26	n	n	n	n	n
CCOCCCNC(=O)C1(O)c2cc(Br)ccc2NC(=O)N1c1ccc(CC)cc1 (configuration not stated)	17.5	n	n	n	n	n
CC(C)(CC(=O)O)CC(=O)NCc1c(Cl)cccc1Sc1ccc(Cl)cc1	15.5	n	n	n	n	n
CC1=C(C(=O)N(C(C)C)C(C)C)CC(CC(=O)NCCN2CCOCC2)C(=O)N1CCC1=CCCCC1 (configuration not stated)	16	x	x	n	n	n
Cn1ncc(Br)c1NC(=O)Nc1ccccc1	14	n	n	n	1.0	n
COc1cc2[nH]c(C)c(-c3ccccc3)c(=O)c2cc1Cl	25.3	x	x	n	n	14.4
OC(COCc1ccc(Cl)cc1)CN1CCN(c2ccccn2)CC1 (configuration not stated)	18.1	n	n	n	n	98.9
NC(=Nc1ccccc1)N(c1ccccc1)c1ccccc1	n	n	n	n	x	x
CCC(=O)N1CCC(C)(C(=O)Nc2nccc3ccccc23)C1 (configuration not stated)	n	n	n	n	x	x
O=C(CNC(=O)c1cccs1)Nc1ccc2c(c1)OCCO2	n	n	n	n	x	x
COc1cc(CN2CCN(c3ccccc3F)CC2)cc(OC)c1O	16	n	n	n	n	30
CCCCc1cn([C@@H](CCCCNC(=O)OC(C)(C)C)C(=O)N2CCN(C(=O)OC(C)(C)C)CC2)nn1	15.7	n	n	n	n	n
COc1ccc(CCNc2cc(C)[nH]c(=O)c2)cc1OC	n	n	n	n	x	x
COc1ccc([C@H]2C[C@H](O)[C@@H](n3cc(-c4ccc(F)cc4)nn3)CN2Cc2cccs2)cc1	n	n	n	n	x	x
C=CCn1c(SCC(=O)c2ccc(Cl)cc2)nnc1-c1ccc2c(c1)OCO2	32.1	n	n	n	n	n
COc1cc(/C=C(/C#N)c2nc3ccccc3[nH]2)ccc1OCc1ccc(C(=O)O)o1	19.2	n	n	n	1.7	n
SMILES	HTR2A ag	MC4R ag barr	MC4R antagonist	EBI2 block	OPRM1 ag	m5-HT2A ag conf
CCN1CCN(C(CNS(=O)(=O)c2ccc(OC)cc2)c2cccnc2)CC1 (configuration not stated)	15	n	n	n	n	n
CC(C)[C@H](NS(=O)(=O)c1ccccc1)C(=O)OCc1cc([N+](=O)[O-])cc2c1OCOC2	n	n	n	n	x	x
c1ccc(CCNc2ccc3nncn3n2)cc1	16.2	n	n	n	n	n
COCc1ccc(CN2CCC(n3nccc3NC(=O)C(OC)c3ccccc3)CC2)o1 (configuration not stated)	15	n	n	n	n	n
CCc1noc(C)c1C(=O)Nc1ccc(Cl)c(S(=O)(=O)N2CCCCC2)c1	n	n	n	n	x	x
CCOC(=O)C1CCN(C(=O)CSCc2nc(-c3ccc(OCC)cc3)oc2C)CC1	16.2	n	n	n	n	n
CCOc1ccccc1NC(=O)COC(=O)/C=C/c1cccs1	n	n	n	n	x	x
C[C@H](CO)N1C[C@H](C)[C@@H](CN(C)Cc2ccc3c(c2)OCO3)Oc2cc(Br)ccc2S1(=O)=O	n	n	n	n	x	x
Nc1nc(F)nc2c1ncn2[C@@H]1O[C@H](CO)[C@@H](O)[C@@H]1O	n	n	n	n	x	x
O=C(Nc1ccc(F)cc1)C(c1ccncc1)N1CCN(c2cccc(C(F)(F)F)n2)CC1 (configuration not stated)	n	x	x	n	x	x
N#Cc1cccc(C(=O)C(=O)N2CCCN(Cc3ccc(F)cc3)CC2)c1	n	x	x	n	x	x
C=C1C(=O)OC2C=C(CO)CCC=C(CO)CC(OC(=O)C(C)C)C12 (configuration not stated)	n	n	n	n	x	x
O=C(O)c1nn(CC(=O)N(C2CCCCC2)C2CCCCC2)c(=O)c2ccccc12	32.6	n	n	n	n	n
COc1cc2c3nnc(-c4ccccc4)c-3cn(Cc3ccc(F)cc3)c2cc1OC	31.7	n	n	n	n	20.6
COc1ccc(NC(=O)CNS(=O)(=O)c2cccs2)cc1	24.4	n	n	n	n	n
S=c1[nH]nc(C2CCCCC2)n1Cc1ccccc1	14.9	n	n	n	n	n
COC(=O)C(CCSC)NC(=O)Cn1ncc2c(=O)oc3ccccc3c21 (configuration not stated)	22.6	n	n	n	n	n
c1csc(-c2nnc(NC3CCCCC3)c3ccccc23)c1	23.4	n	n	n	n	n
CC(C)(C)c1ccc(/C=C2/SC(N3CCCC3)=NC2=O)cc1	n	n	n	n	x	x
C=CCn1c(O)c(N=Nc2ccccc2[N+](=O)[O-])c2ccccc21	n	n	n	n	x	x
Cc1cnc(CN(C)C(=O)C2CCC(=O)N(CCc3ccccc3)C2)[nH]1 (configuration not stated)	20.1	n	n	n	n	n
O=C1CC2(CCN(C(=O)c3ccc([N+](=O)[O-])cc3)CC2)Oc2ccccc21	n	n	n	n	x	x
COc1ccc(CNC(=O)NC(C)(C)c2cccc(C(C)(C)NC(=O)NCc3ccc(OC)cc3)c2)cc1	n	n	n	n	x	x
